Data from ChEMBL document CHEMBL1833936, “7-azaindenoisoquinolines as topoisomerase I inhibitors and potential anticancer agents” (J Med Chem, 2011).
Values after ≈ are worked out from the molar mass of the structure shown. Active and inactive are the calls of the source. No cut-off for these calls is given here.

Legend:
OVCAR-3 = assay: Cytotoxicity against human OVCAR3 cells after 48 hrs by SRB assay; type: functional; conditions: OVCAR-3, 48 h
Procedure, shortened: (§1)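 NCI 60-cell-line screen. Cells incubated 48 h with five 10-fold dilutions starting at 100 μM, then stained with sulforhodamine B. Optical density relative to control plotted against log concentration.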

[1] = molecular target: T1, DNA topoisomerase 1 (Homo sapiens) (UniProt P11387); assay: Inhibition of human topoisomerase 1 assessed as inhibition of radiolabeled DNA fragment cleavage 0.1 to 100 uM after 20 mins by gel-based phosphoimaging relative to control
T1 sequence (whole entry): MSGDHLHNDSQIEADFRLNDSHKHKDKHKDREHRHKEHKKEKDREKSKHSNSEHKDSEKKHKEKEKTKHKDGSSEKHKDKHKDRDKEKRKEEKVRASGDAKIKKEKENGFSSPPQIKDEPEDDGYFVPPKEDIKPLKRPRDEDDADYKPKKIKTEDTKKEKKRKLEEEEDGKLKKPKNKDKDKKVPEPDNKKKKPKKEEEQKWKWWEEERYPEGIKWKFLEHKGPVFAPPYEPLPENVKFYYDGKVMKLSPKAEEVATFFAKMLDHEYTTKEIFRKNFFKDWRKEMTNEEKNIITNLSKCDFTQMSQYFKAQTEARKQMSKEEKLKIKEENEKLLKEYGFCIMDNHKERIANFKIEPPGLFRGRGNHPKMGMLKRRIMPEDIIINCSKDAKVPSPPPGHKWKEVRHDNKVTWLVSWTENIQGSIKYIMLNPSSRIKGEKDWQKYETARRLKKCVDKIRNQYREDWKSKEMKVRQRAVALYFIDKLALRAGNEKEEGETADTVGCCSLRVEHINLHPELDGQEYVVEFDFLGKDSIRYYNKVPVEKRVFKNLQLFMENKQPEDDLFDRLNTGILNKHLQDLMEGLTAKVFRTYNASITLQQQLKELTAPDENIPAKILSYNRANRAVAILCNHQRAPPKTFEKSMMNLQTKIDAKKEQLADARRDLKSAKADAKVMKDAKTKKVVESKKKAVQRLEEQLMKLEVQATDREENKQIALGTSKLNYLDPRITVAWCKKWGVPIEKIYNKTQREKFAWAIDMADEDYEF
Procedure, shortened: (§2)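 Human recombinant Top1 purified from baculovirus. About 2 nM 117-bp DNA substrate, 3′-end-labeled with [α-32P]-dGTP by Klenow fill-in. Stopped with 0.5% SDS and formamide loading dye; 20% denaturing PAGE, phosphoimager. Tested at 0.1, 1, 10 and 100 μM.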

HOP-62 = assay: Cytotoxicity against human HOP62 cells after 48 hrs by SRB assay; type: functional; conditions: HOP-62, 48 h; procedure, shortened: as §1
[2] = molecular target: T1, DNA topoisomerase 1 (Homo sapiens); assay: Inhibition of human topoisomerase 1-mediated DNA relaxation assessed as DNA intercalation at compound concentration above 3 uM after 30 mins by gel electrophoresis relative to control
Procedure, shortened: (§3)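 Two-step unwinding assay. SV40 DNA first fully relaxed with excess Top1 for 15 min at 37 °C without drug. Relaxed DNA then incubated 30 min at 37 °C with drug at 1, 3, 10, 30 or 100 μM. Control was a further 30 min incubation at 37 °C without drug. Products resolved on gel.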

[3] = molecular target: T1, DNA topoisomerase 1 (Homo sapiens); assay: Inhibition of human topoisomerase 1-mediated DNA relaxation assessed as DNA intercalation at 100 uM after 30 mins by gel electrophoresis relative to control; procedure, shortened: as §3
SN12C = assay: Cytotoxicity against human SN12C cells after 48 hrs by SRB assay; type: functional; procedure, shortened: as §1
DU-145 = assay: Cytotoxicity against human DU145 cells after 48 hrs by SRB assay; type: functional; conditions: DU-145, 48 h; procedure, shortened: as §1
HCT-116 = assay: Cytotoxicity against human HCT116 cells after 48 hrs by SRB assay; type: functional; conditions: HCT-116, 48 h; procedure, shortened: as §1
[4] = Aqueous solubility at pH 7.5 after 24 hrs by HPLC; type: physicochemical
Procedure, shortened: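 Solid sample (4–10 mg) shaken in 1 M Tris buffer pH 7.5 for 24 h at 25 °C, then centrifuged and supernatant filtered. Supernatant analysed by reverse-phase C18 HPLC eluting methanol (1% TFA)/water 90:10. Concentration from one-point calibration against buffer solutions of known concentration.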

UACC-62 = assay: Cytotoxicity against human UACC62 cells after 48 hrs by SRB assay; type: functional; conditions: UACC-62, 48 h; procedure, shortened: as §1
SF-539 = assay: Cytotoxicity against human SF539 cells after 48 hrs by SRB assay; type: functional; conditions: SF-539, 48 h; procedure, shortened: as §1
MCF7 = assay: Cytotoxicity against human MCF7 cells after 48 hrs by SRB assay; type: functional; conditions: MCF7, 48 h; procedure, shortened: as §1
[5] = molecular target: T1, DNA topoisomerase 1 (Homo sapiens); assay: Inhibition of human topoisomerase 1-mediated DNA relaxation assessed as DNA intercalation at 1 to 100 uM after 30 mins by gel electrophoresis relative to control; procedure, shortened: as §3
[6] = molecular target: T1, DNA topoisomerase 1 (Homo sapiens); assay: Inhibition of human topoisomerase 1 assessed as inhibition of radiolabeled DNA fragment cleavage up to 100 uM after 20 mins by gel-based phosphoimaging relative to control; procedure, shortened: as §2
[7] = molecular target: T1, DNA topoisomerase 1 (Homo sapiens); assay: Inhibition of human topoisomerase 1 assessed as inhibition of radiolabeled DNA fragment cleavage after 20 mins by gel-based phosphoimaging relative to control; procedure, shortened: as §2

| SMILES | inhibition [1] | Activity [2] | Activity [3] | solubility at 24 h [4] [mM] | Activity [5] | inhibition [6] | inhibition [7] | GI50 (OVCAR-3) [µM] | GI50 (HOP-62) [µM] | GI50 (SN12C) [µM] | GI50 (DU-145) [µM] | GI50 (HCT-116) [µM] | GI50 (UACC-62) [µM] | GI50 (SF-539) [µM] | GI50 (MCF7) [µM] |
| --- | --- | --- | --- | --- | --- | --- | --- | --- | --- | --- | --- | --- | --- | --- | --- |
| O=C1c2cccnc2-c2c1c1ccccc1c(=O)n2CCCN1CCOCC1 | Active | – | – | – | – | – | – | 28.2 | 35.5 | 5.37 | 3.55 | 1.86 | > 100 | 5.62 | 2.75 |
| CC[C@@]1(O)C(=O)OCc2c1cc1n(c2=O)Cc2cc3ccccc3nc2-1 [CAMPTOTHECIN] | – | – | – | – | – | – | – | – | – | – | – | – | – | – | 0.013 |
| CN(C)CCCn1c2c(c3ccc([N+](=O)[O-])cc3c1=O)C(=O)c1ccccc1-2 | Active | – | – | – | – | – | – | 32.4 | – | – | – | – | – | – | 0.24 |
| COc1cc2c3c(n(C)c(=O)c2cc1OC)-c1cc2c(cc1C3=O)OCO2 | Active | – | – | – | – | – | – | – | 8.51 | – | 4.79 | 11.5 | 0.56 | 1.66 | 1.91 |
| CN(C)CCCn1c2c(c3ccccc3c1=O)C(=O)c1ccccc1-2 | Active | – | – | 0.28 (≈ 0.0931 mg/mL) | – | – | – | 1.66 | – | – | – | – | – | – | 0.55 |
| O=C1c2cccnc2-c2c1c1ccccc1c(=O)n2CCCn1ccnc1 | Active | – | – | – | – | – | – | 8.71 | 7.24 | 3.72 | 2.88 | 1.2 | 35.5 | 5.13 | 3.39 |
| O=C1c2cccnc2-c2c1c1ccc([N+](=O)[O-])cc1c(=O)n2CCCN1CCOCC1 | Active | – | – | – | – | – | – | – | – | – | – | – | – | – | – |

More lines, main results first:

| inhibition [1] | Activity [2] | Activity [3] | solubility at 24 h [4] [mM] | Activity [5] | inhibition [6] | inhibition [7] | SMILES | GI50 (OVCAR-3) [µM] | GI50 (HOP-62) [µM] | GI50 (SN12C) [µM] | GI50 (DU-145) [µM] | GI50 (HCT-116) [µM] | GI50 (UACC-62) [µM] | GI50 (SF-539) [µM] | GI50 (MCF7) [µM] |
| --- | --- | --- | --- | --- | --- | --- | --- | --- | --- | --- | --- | --- | --- | --- | --- |
| Active | Dose-dependent effect | Active | 100 (≈ 39.3 mg/mL) | – | – | – | COc1cc2c3c(n(CCCN(C)C)c(=O)c2cc1OC)-c1ncccc1C3=O | 3.55 | 3.39 | 3.16 | 1.7 | 1.58 | 13.2 | 4.07 | 0.44 |
| Active | – | – | – | inactive | Active | Dose-dependent effect | COc1cc2c3c(n(CCCN4CCOCC4)c(=O)c2cc1OC)-c1ncccc1C3=O | 0.37 | 0.3 | 0.52 | 0.31 | 0.22 | 0.095 | 0.29 | 0.052 |
| Active | – | – | – | – | – | – | COc1cc2c3c(n(CCCN)c(=O)c2cc1OC)-c1ncccc1C3=O | 1.58 | 3.02 | 2.88 | 1.62 | 0.38 | 8.13 | 2.19 | 49 |
| Active | – | – | – | – | Active | Dose-dependent effect | COc1cc2c3c(n(CCCn4ccnc4)c(=O)c2cc1OC)-c1ncccc1C3=O | – | – | – | – | – | – | – | – |
| Active | – | – | 24 (≈ 8 mg/mL) | – | – | – | CN(C)CCCn1c2c(c3ccccc3c1=O)C(=O)c1cccnc1-2 | 2.57 | 1.51 | 0.81 | 1.35 | 0.41 | 2.69 | 1.91 | 0.25 |
| inactive | – | – | – | – | – | – | O=C1c2cccnc2-c2c1c1ccccc1c(=O)n2CCCNCCO | 1.55 | 1.41 | 0.76 | 0.41 | 0.3 | 3.09 | 0.87 | 0.48 |
| Active | – | – | 60 (≈ 23.5 mg/mL) | – | – | – | COc1cc2c3c(n(CCCN(C)C)c(=O)c2cc1OC)-c1ccccc1C3=O | – | 11.5 | 11 | – | – | – | 6.17 | 6.17 |
| Active | – | – | – | – | – | – | CN(C)CCCn1c2c(c3ccc([N+](=O)[O-])cc3c1=O)C(=O)c1cccnc1-2 | 2.29 | 2.35 | 1 | 0.93 | 0.44 | 3.31 | 2.69 | 0.36 |
| Active | – | – | – | – | – | – | COc1cc2c3c(n(CCCNCCO)c(=O)c2cc1OC)-c1ncccc1C3=O | 0.34 | 0.3 | 0.23 | 0.32 | 0.15 | 0.12 | 0.26 | 0.074 |
